Measurements taken from ChEMBL document CHEMBL1146882, “Hepatoprotective activity of Schouwia thebica webb” (2006).

Legend:
[1] = system: Rattus norvegicus; assay: Triglyceride level in Sprague-Dawley rat serum at 100 mg/kg, po; format: functional
In short: (§1)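 Male Sprague–Dawley rats (180-200 g), 5 per group, dosed orally once daily for 5 successive days. Twenty-four hours after the last dose, each rat received a single oral dose of 50% CCl4 in corn oil (2.5 ml/kg). Comparison groups were corn oil alone and CCl4 alone. Two days later, blood was taken from the orbital plexus, and serum was separated by centrifugation at 3000 rpm for 15 min for the assays.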

[2] = system: Rattus norvegicus; assay: Total protein level in Sprague-Dawley rat serum at 100 mg/kg, po; format: functional; in short: as §1
[3] = system: Rattus norvegicus; assay: Alanine aminotransferase activity in Sprague-Dawley rat serum at 100 mg/kg, po; format: functional; in short: as §1
[4] = system: Rattus norvegicus; assay: Gamma-glutamyl transferase activity in Sprague-Dawley rat serum at 100 mg/kg, po; format: functional; in short: as §1
[5] = system: Rattus norvegicus; assay: Cholesterol level in Sprague-Dawley rat serum at 100 mg/kg, po; format: functional; in short: as §1
[6] = system: Rattus norvegicus; assay: Albumin level in Sprague-Dawley rat serum at 100 mg/kg, po; format: functional; in short: as §1
[7] = system: Rattus norvegicus; assay: Aspartate aminotransferase activity in Sprague-Dawley rat serum at 100 mg/kg, po; format: functional; in short: as §1
[8] = system: Rattus norvegicus; assay: Total bilirubin level in Sprague-Dawley rat serum at 100 mg/kg, po; format: functional; in short: as §1
[9] = system: Rattus norvegicus; assay: Glucose level in Sprague-Dawley rat serum at 100 mg/kg, po; format: functional; in short: as §1
[10] = system: Rattus norvegicus; assay: Cholesterol level in Sprague-Dawley rat serum at 25 mg/kg, po; format: functional, organism-based; design: dose 25 mg/kg; in short: as §1
[11] = system: Rattus norvegicus; assay: Glucose level in Sprague-Dawley rat serum at 25 mg/kg, po; format: functional, organism-based; design: dose 25 mg/kg; in short: as §1
[12] = system: Rattus norvegicus; assay: Total protein level in Sprague-Dawley rat serum at 25 mg/kg, po; format: functional, organism-based; design: dose 25 mg/kg; in short: as §1
[13] = system: Rattus norvegicus; assay: Albumin level in Sprague-Dawley rat serum at 25 mg/kg, po; format: functional, organism-based; design: dose 25 mg/kg; in short: as §1
[14] = system: Rattus norvegicus; assay: Gamma-glutamyl transferase activity in Sprague-Dawley rat serum at 25 mg/kg, po; format: functional, organism-based; design: dose 25 mg/kg; in short: as §1
[15] = system: Rattus norvegicus; assay: Triglyceride level in Sprague-Dawley rat serum at 25 mg/kg, po; format: functional, organism-based; design: dose 25 mg/kg; in short: as §1
[16] = system: Rattus norvegicus; assay: Aspartate aminotransferase activity in Sprague-Dawley rat serum at 25 mg/kg, po; format: functional, organism-based; design: dose 25 mg/kg; in short: as §1
[17] = system: Rattus norvegicus; assay: Total bilirubin level in Sprague-Dawley rat serum at 25 mg/kg, po; format: functional, organism-based; design: dose 25 mg/kg; in short: as §1
[18] = system: Rattus norvegicus; assay: Alanine aminotransferase activity in Sprague-Dawley rat serum at 25 mg/kg, po; format: functional, organism-based; design: dose 25 mg/kg; in short: as §1

In the case of `COc1cc(-c2cc(=O)c3c(O)cc(OC4O[C@H](CO)[C@@H](O)[C@@H]4OC4OC[C@@H](O)[C@H](O)[C@H]4O)cc3o2)ccc1O` (some centres not stated), the Activity [1] is reported as 177.22 mg/dL, the Activity [2] is reported as 5.67 g/dL and the Activity [3] is reported as 68.43 U/L. It also gave an Activity [4] of 12.03 U/L, an Activity [5] of 88.34 mg/dL and an Activity [6] of 3.07 g/dL. The Activity [7] was 61.64 U/L, the Activity [8] was 0.33 mg/dL and the Activity [9] was 163.36 mg/dL.
In the case of `COc1cc(-c2cc(=O)c3c(O)cc(O)cc3o2)ccc1O` [CHRYSOERIOL], the Activity [1] is reported as 176.21 mg/dL, the Activity [2] is reported as 5.61 g/dL and the Activity [3] is reported as 69.42 U/L. For the same compound, the Activity [4] was 12.05 U/L, the Activity [5] was 88.37 mg/dL and the Activity [6] was 3.05 g/dL. It also gave an Activity [7] of 62.65 U/L, an Activity [8] of 0.33 mg/dL and an Activity [9] of 165.36 mg/dL.
In the case of SILYMARIN, the Activity [10] is reported as 80.9 mg/dL, the Activity [11] is reported as 141 mg/dL and the Activity [12] is reported as 6.1 g/dL. It also gave an Activity [13] of 3.1 g/dL, an Activity [14] of 10.5 U/L and an Activity [15] of 171 mg/dL. For the same compound, the Activity [16] was 56.6 U/L, the Activity [17] was 0.38 mg/dL and the Activity [18] was 65.2 U/L.
